Assay results reported in ChEMBL document CHEMBL1132452, “Synthesis and anticonvulsant activity of novel and potent 2,3-benzodiazepine AMPA/kainate receptor antagonists” (J Med Chem, 1999).

Assays:
[1] = species: Mus musculus; experiment: The compound was tested for Anticonvulsant activity against audiogenic seizures in DBA/2 mice in clonic phase; type: functional
How it was run: (§1)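 Male DBA/2 mice (8–12 g, 22–25 days), groups of 10 per dose, given the compound ip in 30% DMSO/70% saline at doses within 3.3–200 µmol/kg. Sound stimulation 30 min later; latency and incidence of seizure phases scored. ED50 per phase by Litchfield–Wilcoxon, at least 32 animals per value.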

[2] = species: Mus musculus; experiment: The compound was tested for Anticonvulsant activity against audiogenic seizures in DBA/2 mice after pretreatment with Aniracetam in tonic phase.; type: functional
How it was run: (§2)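 Male DBA/2 mice (8–12 g, 22–25 days) given aniracetam 50 nmol icv 30 min before the ip compound (30% DMSO/saline), i.e. 60 min before auditory stimulation. Clonic or tonic phase incidence scored; ED50 by Litchfield–Wilcoxon, at least 32 animals.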

[3] = species: Mus musculus; experiment: The compound was tested for Anticonvulsant activity against audiogenic seizures in DBA/2 mice after pretreatment with Aniracetam in clonic phase; type: functional; how it was run: as §2
[4] = species: Mus musculus; experiment: The compound was tested for Anticonvulsant activity against AMPA induced seizures in DBA/2 mice clonic phase.; type: functional
[5] = species: Mus musculus; experiment: The compound was tested for Anticonvulsant activity against maximal electroshock (MES) induced seizures in Swiss mice.; type: functional
How it was run: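 Swiss mice given the compound ip in 30% DMSO/70% saline, then 45 min later ear-clip electroshock (50 mA, 20 ms pulses, 35 Hz, 400 ms). Protection was abolition of tonic hindlimb extension. Four to five doses, 8–10 mice each; ED50 by Litchfield–Wilcoxon.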

[6] = test system: Mus musculus; experiment: The compound was tested for Anticonvulsant activity against audiogenic seizures in DBA/2 mice in clonic phase. 60 min after ip administration.; type: functional; settings: 1 h
How it was run: (§3)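 Time course in male DBA/2 mice (8–12 g, 22–25 days) after ip dosing in 30% DMSO/70% saline, with auditory stimulation at the stated time after injection. Groups of 10 mice per time point; clonic-phase ED50 (95% confidence limits) by Litchfield–Wilcoxon, at least 32 animals per value.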

[7] = species: Mus musculus; experiment: The compound was tested for Anticonvulsant activity against AMPA induced seizures in DBA/2 mice in tonic phase; type: functional
[8] = species: Mus musculus; experiment: The compound was tested for Anticonvulsant activity against Pentylenetetrazole (PTZ) induced seizures in Swiss mice; type: functional
How it was run: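 Male Swiss mice (20–26 g, 42–48 days) pretreated ip with the compound in 30% DMSO/70% saline, then 45 min later PTZ 85 mg/kg (CD97) sc. Observed for 30 min; protection was absence of clonic spasms lasting at least 5 s. ED50 by Litchfield–Wilcoxon, at least 32 animals.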

[9] = test system: Mus musculus; experiment: The compound was tested for Anticonvulsant activity against audiogenic seizures in DBA/2 mice in clonic phase. 45 min after ip administration.; type: functional; settings: 0.75 h; how it was run: as §3
[10] = species: Mus musculus; experiment: The compound was tested for Anticonvulsant activity against KA induced seizures in DBA/2 mice.; type: functional
[11] = test system: Mus musculus; experiment: The compound was tested for Anticonvulsant activity against audiogenic seizures in DBA/2 mice in clonic phase. 30 min after ip administration.; type: functional; settings: 0.5 h; how it was run: as §3
[12] = test system: Mus musculus; experiment: The compound was tested for Anticonvulsant activity against audiogenic seizures in DBA/2 mice in clonic phase. 15 min after ip administration.; type: functional; settings: 0.25 h; how it was run: as §3
[13] = species: Mus musculus; experiment: The compound was tested for Anticonvulsant activity against audiogenic seizures in DBA/2 mice in tonic phase; type: functional; how it was run: as §1
[14] = test system: Mus musculus; experiment: The compound was tested for Anticonvulsant activity against audiogenic seizures in DBA/2 mice in clonic phase. 120 min after ip administration.; type: functional; settings: 2 h; how it was run: as §3
[15] = test system: Mus musculus; experiment: The compound was tested for Anticonvulsant activity against audiogenic seizures in DBA/2 mice in clonic phase. 90 min after ip administration.; type: functional; settings: 1.5 h; how it was run: as §3
[16] = species: Mus musculus; experiment: The compound was tested for locomotor deficit (rotarod test) in Swiss mice.
[17] = Relative lipophilicity of the compound; type: physicochemical; settings: reversed-phase TLC, acetone/water 2:1
How it was run: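 Reversed-phase TLC on plates dried at 105 °C for 1 h. Mobile phase acetone/water 2:1 (v/v). Compound in CHCl3 (3 mg/mL), 1 µL spotted. Five runs, each with a different placement on the plate. Mean Rf converted by Rm = log[(1/Rf) − 1]; higher Rm means higher lipophilicity.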

| Structure (SMILES) | Rm [17] | ED50 [1] [µmol/kg] | ED50 [2] [µmol/kg] | ED50 [3] [µmol/kg] | ED50 [4] [µmol/kg] | ED50 [5] [µmol/kg] | ED50 [6] [µmol/kg] | ED50 [7] [µmol/kg] | ED50 [8] [µmol/kg] | ED50 [9] [µmol/kg] | ED50 [10] [µmol/kg] | ED50 [11] [µmol/kg] | ED50 [12] [µmol/kg] | ED50 [13] [µmol/kg] | ED50 [14] [µmol/kg] | ED50 [15] [µmol/kg] | TD50 [16] [µM/kg] |
| --- | --- | --- | --- | --- | --- | --- | --- | --- | --- | --- | --- | --- | --- | --- | --- | --- | --- |
| CNC(=O)N1N=C(c2ccc(N)cc2)c2cc3c(cc2CC1=O)OCO3 | -0.459 | 12.4 | 31 | 33.9 | 18.6 | 18.6 | 13 | 10.3 | 16.3 | 12.1 | 8.61 | 12.4 | 14.3 | 8.7 | 40.8 | 19.4 | 48.6 |
| CCCNC(=O)N1N=C(c2ccc(N)cc2)c2cc3c(cc2CC1=O)OCO3 | -0.25 | 69.4 | – | – | – | 76.5 | – | – | > 100 | – | – | – | – | 49.2 | – | – | 182 |
| CCCCNC(=O)N1N=C(c2cccc(N)c2)c2cc3c(cc2CC1=O)OCO3 | -0.075 | 18.1 | – | – | – | 26.6 | – | – | 36.4 | – | – | – | – | 12.7 | – | – | 56.2 |
| CC1=NN=C(c2ccc(N)cc2)c2cc3c(cc2C1)OCO3 [GYKI-52466] | -0.404 | – | – | – | – | – | – | – | – | 37.2 | 27.8 | – | 10.8 | – | > 50 | > 50 | 76.1 |
| Nc1cccc(C2=NN=C(S)Cc3cc4c(cc32)OCO4)c1 | -0.213 | 16.7 | 85.9 | 65.2 | 32.8 | 30.9 | 22.4 | 26.2 | 40.2 | 15.2 | 18.6 | 16.7 | 32.6 | 8.88 | > 50 | 45.2 | 53.7 |
| SC1=NN=C(c2ccccc2)c2cc3c(cc2C1)OCO3 | -0.185 | 23.8 | – | – | – | 37.8 | – | – | 80.3 | – | – | 23.8 | – | 18.8 | – | – | 97.1 |
| Nc1cccc(C2=NNC(=O)Cc3cc4c(cc32)OCO4)c1 | -0.484 | 18 | 40.6 | 55 | 29.2 | 19.3 | 26.3 | 23.8 | 40.5 | 19.1 | 23.2 | 18 | > 50 | 12.7 | > 50 | 47.1 | 101 |

Second part, led by results:

| Rm [17] | Structure (SMILES) | ED50 [1] [µmol/kg] | ED50 [2] [µmol/kg] | ED50 [3] [µmol/kg] | ED50 [4] [µmol/kg] | ED50 [5] [µmol/kg] | ED50 [6] [µmol/kg] | ED50 [7] [µmol/kg] | ED50 [8] [µmol/kg] | ED50 [9] [µmol/kg] | ED50 [10] [µmol/kg] | ED50 [11] [µmol/kg] | ED50 [12] [µmol/kg] | ED50 [13] [µmol/kg] | ED50 [14] [µmol/kg] | ED50 [15] [µmol/kg] | TD50 [16] [µM/kg] |
| --- | --- | --- | --- | --- | --- | --- | --- | --- | --- | --- | --- | --- | --- | --- | --- | --- | --- |
| -0.215 | O=C1Cc2cc3c(cc2C(c2ccccc2)=NN1)OCO3 | 43.3 | – | – | – | 42.6 | – | – | 78 | – | – | 43.3 | – | 40.6 | – | – | 159 |
| -0.552 | Nc1ccc(C2=NNC(=O)Cc3cc4c(cc32)OCO4)cc1 | 15.4 | 39.6 | 62.6 | 37.9 | 32.1 | 21.3 | 28.5 | 71.8 | 18.7 | 19.6 | 15.4 | 7.55 | 10.9 | > 50 | > 50 | 99.1 |
| -0.441 | CNC(=O)N1N=C(c2cccc(N)c2)c2cc3c(cc2CC1=O)OCO3 | 13.6 | – | – | – | 21.4 | – | – | 19.6 | – | – | 13.6 | – | 11.2 | – | – | 48.9 |
| -0.368 | CCNC(=O)N1N=C(c2ccc(N)cc2)c2cc3c(cc2CC1=O)OCO3 | 35 | – | – | – | 52.5 | – | – | 68.2 | – | – | – | – | 23.8 | – | – | 134 |
| -0.181 | CCCNC(=O)N1N=C(c2cccc(N)c2)c2cc3c(cc2CC1=O)OCO3 | 85.3 | – | – | – | > 100 | – | – | > 100 | – | – | – | – | 63.8 | – | – | >100 |
| -0.323 | CCNC(=O)N1N=C(c2cccc(N)c2)c2cc3c(cc2CC1=O)OCO3 | 44.9 | – | – | – | 60.2 | – | – | 90.7 | – | – | – | – | 32.1 | – | – | 126 |
| -0.11 | CCCCNC(=O)N1N=C(c2ccc(N)cc2)c2cc3c(cc2CC1=O)OCO3 | 38.7 | – | – | – | 79.7 | – | – | > 100 | – | – | – | – | 32.6 | – | – | 108 |
| -0.269 | Nc1ccc(C2=NN=C(S)Cc3cc4c(cc32)OCO4)cc1 | 11.8 | 16.3 | 31.4 | 15.6 | 9.79 | 19.6 | 11.5 | 25.2 | 13.4 | 15.6 | 11.8 | 5.9 | 5.09 | > 50 | 45 | 39.8 |
